Results on 8 compounds are retold here after PubChem BioAssay.

Each structure is given as a SMILES string. The source made the active and inactive calls.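 The calls were made as follows, unless noted: active = fluorescence slope higher than the sample average by over 3 SD (cut at about -0.22 in these data, passing the limit was not always enough); inactive = the rest.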

Test [1] can be described thus: inhibitors of TNFa-induced NFkB p65 translocation, primary screen, imaging, HUVEC, MLSMR starter and 10KST1 sets (AID 438;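 active = inhibition above 20% together with a positive visual image hit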;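 also: compound added about 3h40 before a 20 min TNFalpha stimulation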;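 as to inhibition: signal is the nuclear over cytoplasmic p65 intensity ratio per well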). The conditions noted are these: HUVEC TNFa-induced p65 nuclear translocation; cell count: measured here: nuclei count (cytotoxicity indicator), at 2.08 µM; inhibition: at 2 µM, stronger effect = higher value, 0% TNFa-plus-vehicle, 100% no-TNFa wells.
The nature of test [2]: inhibitors of mutant huntingtin aggregation, primary screen, imaging, exon1htt(103Q)mCFP cells, high-content imaging (AID 483;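 active = visual image review flags a hit and inhibition of aggregation exceeds 20%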;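 also: compound exposure lasted 3 days before fixation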;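 as to nuclei count: percent of the per-plate median nuclei count of sample wells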). The conditions noted are these: exon1htt(103Q)mCFP cell line, aggregate imaging, at 2 µM; inhibition of aggregation: stronger effect = higher value; nuclei count: measured here: cell count, toxicity.
The nature of test [3]: inhibitors of E-selectin induction by TNFa, primary screen, imaging, HUVEC, immunofluorescence, MLSMR starter and 10KST1 sets (AID 487;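 active = visually confirmed hit in the image check and inhibition above 20%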;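 as to inhibition: signal is fraction of cell area covered by stained E-selectin grains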;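 as to nuclei count: 100% = median nuclei count of all wells on the same plate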). The conditions noted are these: HUVEC TNFalpha-induced E-selectin immunofluorescence imaging, at 2 µM; inhibition: stronger effect = higher value; nuclei count: measured here: cell number, toxicity.
For test [4], the target named is Voltage-gated potassium channel subunit beta-2 (Rattus norvegicus) (UniProt P62483). Put plainly: KvBeta enzyme negative modulators, primary screen, biochemical, NADPH fluorescence (AID 622).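 Also: slope of raw intensity against log time taken from 70 to 1610 s.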 The conditions noted are these: recombinant KvBeta, 4-cyanobenzaldehyde reduction, at 10 µM, stronger effect = higher value.
Voltage-gated potassium channel subunit beta-2 (Rattus norvegicus), sequence (P62483 whole entry, looked up): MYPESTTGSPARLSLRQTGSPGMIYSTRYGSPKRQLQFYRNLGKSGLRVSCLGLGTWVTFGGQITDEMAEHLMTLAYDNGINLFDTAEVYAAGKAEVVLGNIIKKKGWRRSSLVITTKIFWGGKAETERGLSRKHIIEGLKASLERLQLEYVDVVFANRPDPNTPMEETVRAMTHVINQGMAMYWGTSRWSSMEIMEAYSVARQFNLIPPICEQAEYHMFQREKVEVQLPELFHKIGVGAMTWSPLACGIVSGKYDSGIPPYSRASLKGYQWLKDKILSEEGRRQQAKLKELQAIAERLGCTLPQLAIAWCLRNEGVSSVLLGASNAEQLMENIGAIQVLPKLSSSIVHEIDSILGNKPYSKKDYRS
For test [5] the target is unchanged. Description: KvBeta positive modulators, primary screen, biochemical, NADPH fluorescence (AID 623;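 active = NADPH fluorescence slope more negative than the mean of all samples by about 3 SD, 99.7% confidence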;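 also: fluorescence intensity change per second fitted from 20 to 320 s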). As to conditions: Recombinant KvBeta, NADPH fluorescence decrease slope, 10 min; at 10 µM; stronger effect = lower value.
Test [6] addresses Alpha-2C adrenergic receptor (Homo sapiens) (UniProt P18825). Put plainly: modulators of alpha2C/GIRK thallium flux, primary screen, cell-based, HEK293 alpha2C/GIRK1/2 (AID 624;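 active = fluorescence slope after compound addition differing from the mean of all screened samples at 99.7% confidence, in either direction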;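 also: slope of fluorescence ratio to pre-addition baseline per second over 15 to 24 s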). As to conditions: thallium flux BTC fluorescence, at 10 µM, actives lie on both sides.
Test [7] in a line: inhibitors of larval lipid processing in zebrafish, primary screen, whole organism, PED6 fluorescence, gall bladder and intestine (AID 686;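 active = a full or partial loss of lipid-probe fluorescence in the fish gall bladder, intestine or both, judged by eye; inactive = no fluorescence loss, or compound toxic to the fish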;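 also: larvae 5 to 7 days old with five fish per well; signal comes from phospholipase A2 cleavage of quenched PED6 carried via bile; overnight exposure to compound and PED6 before scoring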). As to conditions: Zebrafish larvae PED6 lipid processing, fluorescence scoring; screened at 20 µM (by protocol). Summed up:
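Also added: quenched phospholipase substrate PED6, 100 nM final, ingested by larvae; System: zebrafish larvae, 5-7 d; Quantity: 5 larvae per well; Compound: 20 µM single dose; Schedule: overnight compound and PED6 incubation; Read-out: visual per-well fluorescence inhibition score; Measured by: By-eye fluorescence microscopy; Medium: E3.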

Test [8] in a line: inhibitors of Sendai virus-induced IRF3 signaling, primary screen, TLR/RLR signaling modifier project, cell-based, Sendai virus stimulus, luciferase, 10K MLSCN set (AID 602276;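 active = inhibition at or above 50% at 10 µM; inactive = inhibition below 50%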;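 also: firefly luciferase from ISG56 promoter only with Renilla not read in this screen; 0% = Sendai virus plus DMSO and 100% = medium plus DMSO without virus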). As to conditions: HEK293 RL24 IRF3 luciferase reporter, at 10 µM, stronger effect = higher value. Background: In a reporter assay the amount or activity of a reporter protein is the signal.
The nature of test [9]: inhibitors of poly I:C-induced TLR3 signaling, primary screen, cell-based, poly I:C stimulus, luciferase, 10K MLSCN set (AID 602277;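 active = inhibition of the reporter signal at or above 50%; inactive = inhibition below 50%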). As to conditions: HEK293-TLR3 RL24 IRF3 luciferase reporter, at 10 µM, stronger effect = higher value.

Alpha-2C adrenergic receptor (Homo sapiens), sequence (P18825 whole entry, looked up): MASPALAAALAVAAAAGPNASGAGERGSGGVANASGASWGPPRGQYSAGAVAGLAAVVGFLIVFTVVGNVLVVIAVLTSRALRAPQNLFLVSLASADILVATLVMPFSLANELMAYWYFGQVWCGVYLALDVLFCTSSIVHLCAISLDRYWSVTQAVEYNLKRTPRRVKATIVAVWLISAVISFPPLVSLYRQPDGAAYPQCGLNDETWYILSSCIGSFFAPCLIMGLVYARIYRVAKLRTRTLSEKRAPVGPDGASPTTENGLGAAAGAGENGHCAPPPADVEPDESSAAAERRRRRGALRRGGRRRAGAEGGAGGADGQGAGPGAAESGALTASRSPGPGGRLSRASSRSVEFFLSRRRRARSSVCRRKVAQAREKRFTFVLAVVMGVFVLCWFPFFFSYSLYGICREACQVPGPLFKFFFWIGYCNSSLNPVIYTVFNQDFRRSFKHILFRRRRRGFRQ

For orientation: inhibition means the drop in the measured response relative to a control, in per cent. As for `c1ccc(-c2nc3cnccn3c2Nc2ccc3c(c2)OCCO3)cc1`, the cell count in [1] was 606. In addition, the inhibition is -36.1% (inactive) in test [1], -20.7% (inactive) in test [3], 8.91% (inactive) in test [8] and 11.5% (inactive) in test [9]. For the same compound, the inhibition of aggregation in [2] is 11.9% (inactive). Further, the values for the nuclei count in [2] and in test [3] were 101% and 110%, respectively. Also, in test [4], the fluorescence slope was -0.202 (inactive). Moreover, the NADPH fluorescence slope in test [5] is -6.7e-06 (inactive). The slope in [6] is 0.00431 (inactive). For the same compound, in test [7], the result was inactive.
`CCOC(=O)Cn1nnnc1CN(Cc1ccc(OC)cc1)Cc1cc2cc(C)ccc2[nH]c1=O`: in test [1], the cell count stood at 623. In addition, the inhibition in test [1] is -4.9% (inactive); in test [3] it was 62.8% (inactive); in test [8], -4.16% (inactive); in test [9], -1.51% (inactive). Also, in test [2], the inhibition of aggregation is -27% (inactive). The figures for the nuclei count in test [2] and in test [3] were 112% and 135%, respectively. In test [4], the fluorescence slope was -0.384 (inactive). For the same compound, in test [5], the NADPH fluorescence slope was 6.1e-07 (inactive). The slope in test [6] is 0.00608 (inactive). The compound was classed as inactive in test [7].
Consider `Cc1cnc(C(=O)Nc2ccccc2-n2cccc2)cn1`, for which, in test [1], the cell count turned out to be 426. Also, the inhibition in [1] was 6% (inactive); in test [3], -157% (inactive); in test [8], -12.6% (inactive); in test [9], 0.535% (inactive). Also, in test [2], the inhibition of aggregation is -9.1% (inactive). For the same compound, the results for the nuclei count in test [2] and in [3] were 107% and 115%, respectively. Further, the fluorescence slope in [4] was -0.379 (inactive). In test [5], the NADPH fluorescence slope is -5.7e-05 (inactive). Besides, the slope in [6] is 0.00535 (inactive). Moreover, the compound was classed as inactive in [7].
For the compound `COC(=O)Nc1ccc(S(=O)(=O)N2CCCCCC2)cc1`, in test [1], the cell count turned out to be 336. The inhibition was -2.5% (inactive) in test [1], -61.6% (inactive) in [3], 17.1% (inactive) in test [8] and 19.7% (inactive) in test [9]. Moreover, in test [2], the inhibition of aggregation is 1.8% (inactive). The nuclei count in [2] turned out to be 100%; in test [3], 127%. In test [4], the fluorescence slope is -0.354 (inactive). Moreover, the NADPH fluorescence slope in [5] was 1.2e-05 (inactive). For the same compound, the slope in [6] was 0.0065 (inactive). Also, in test [7], the outcome was inactive.
As to `Cc1ccc(S(=O)(=O)N(CC(=O)N2CCC(C(N)=O)CC2)Cc2ccc(F)cc2)cc1`, the cell count in test [1] turned out to be 473. Further, the inhibition was 3.5% (inactive) in test [1], 34.4% (inactive) in test [3], 10.4% (inactive) in [8] and 15.9% (inactive) in test [9]. Further, in [2], the inhibition of aggregation was -8.5% (inactive). For the same compound, the nuclei count in test [2] amounted to 91.9%; in test [3] it was 110%. In addition, the fluorescence slope in test [4] was -0.361 (inactive). In addition, in test [5], the NADPH fluorescence slope is -6.9e-05 (inactive). Besides, the slope in test [6] is 0.00526 (inactive). The outcome in test [7] was inactive.
As to `Cc1cc(N2C(=O)CC(N3CCN(c4ccc(C(=O)c5cccs5)cc4)CC3)C2=O)no1` (stereo unspecified), the cell count in test [1] was 654. Moreover, the inhibition in test [1] was 10.8% (inactive); in test [3], -31.2% (inactive); in test [8] it was -4.13% (inactive); in [9], -9.36% (inactive). The inhibition of aggregation in test [2] was -3% (inactive). Moreover, the nuclei count came to 112% in test [2] and 93.1% in test [3]. For the same compound, in [4], the fluorescence slope is -0.392 (inactive). The NADPH fluorescence slope in test [5] is -4.4e-05 (inactive). Further, the slope in test [6] was 0.00594 (inactive). Also, the compound was called inactive in test [7].
For `CCCC(=O)Nc1ccc(C(=O)O)cc1NC(=O)CCC`, in [1], the cell count was determined as 442. The inhibition in test [1] is -4.3% (inactive); in test [3], 39.4% (inactive); in test [8], 12.9% (inactive); in test [9], 15.5% (inactive). Besides, in [2], the inhibition of aggregation was -9.3% (inactive). Further, the figures for the nuclei count in [2] and in test [3] were 104% and 89.9%, respectively. In test [4], the fluorescence slope was -0.441 (inactive). Besides, in test [5], the NADPH fluorescence slope was -5e-05 (inactive). The slope in [6] was 0.00422 (inactive). For the same compound, the result in [7] was inactive.
For `O=C(Cn1[nH]c(=O)c2ccccc2c1=O)OCC(=O)N1CCCc2ccccc21`, the cell count in test [1] was 335. Besides, the inhibition in [1] was 4.2% (inactive); in [3] it was -37% (inactive); in test [8] it was 8.5% (inactive); in test [9], 10.3% (inactive). The inhibition of aggregation in test [2] is -9% (inactive). The results for the nuclei count in test [2] and in test [3] were 98.2% and 117%, respectively. Further, in test [4], the fluorescence slope was -0.389 (inactive). Also, the NADPH fluorescence slope in test [5] is -6e-05 (inactive). For the same compound, the slope in test [6] is 0.00579 (inactive). In addition, the compound was called inactive in test [7].
